Activity calls are given as the source filed them. No cut-off for these calls is given here.
Assays:
Format in all cases: cell-based
Conditions in all cases: Oocyte
[1] = target: Sodium channel protein type 2 subunit alpha (Rattus norvegicus) (UniProt P04775); assay: Blockade of voltage-activated rat brain Nav1.2 sodium channel type 2 channel expressed in Xenopus laevis oocytes assessed as effect on evoked current by two-electrode voltage clamp method
Procedure, shortened: (§1)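 Channels expressed in Xenopus laevis oocytes from injected cRNA (rat Kv1.1, rat Kv1.4 or rat brain type II Na channel), incubated 1-5 days. Vitelline membrane removed. Two-electrode voltage clamp, whole-cell currents; 2 M KCl electrodes, 0.6-1.0 MΩ. Filtered 1 kHz, sampled 4 kHz, P/n leak subtraction. Bath: frog Ringer's, pH 7.2. Compounds from DMSO stock, final up to 10 μM in bath; DMSO-only control.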

[2] = target: Potassium voltage-gated channel subfamily A member 1 (Rattus norvegicus) (UniProt P10499); assay: Blockade of voltage-activated rat Kv1.1 potassium channel expressed in Xenopus laevis oocytes assessed as effect on evoked current upto 10 uM by two-electrode voltage clamp method; procedure, shortened: as §1
[3] = target: Potassium voltage-gated channel subfamily A member 4 (Rattus norvegicus) (UniProt P15385); assay: Blockade of voltage-activated rat Kv1.4 potassium channel expressed in Xenopus laevis oocytes assessed as effect on evoked current upto 10 uM by two-electrode voltage clamp method; procedure, shortened: as §1
Chain of Potassium voltage-gated channel subfamily A member 4 (Rattus norvegicus) (P15385 whole entry): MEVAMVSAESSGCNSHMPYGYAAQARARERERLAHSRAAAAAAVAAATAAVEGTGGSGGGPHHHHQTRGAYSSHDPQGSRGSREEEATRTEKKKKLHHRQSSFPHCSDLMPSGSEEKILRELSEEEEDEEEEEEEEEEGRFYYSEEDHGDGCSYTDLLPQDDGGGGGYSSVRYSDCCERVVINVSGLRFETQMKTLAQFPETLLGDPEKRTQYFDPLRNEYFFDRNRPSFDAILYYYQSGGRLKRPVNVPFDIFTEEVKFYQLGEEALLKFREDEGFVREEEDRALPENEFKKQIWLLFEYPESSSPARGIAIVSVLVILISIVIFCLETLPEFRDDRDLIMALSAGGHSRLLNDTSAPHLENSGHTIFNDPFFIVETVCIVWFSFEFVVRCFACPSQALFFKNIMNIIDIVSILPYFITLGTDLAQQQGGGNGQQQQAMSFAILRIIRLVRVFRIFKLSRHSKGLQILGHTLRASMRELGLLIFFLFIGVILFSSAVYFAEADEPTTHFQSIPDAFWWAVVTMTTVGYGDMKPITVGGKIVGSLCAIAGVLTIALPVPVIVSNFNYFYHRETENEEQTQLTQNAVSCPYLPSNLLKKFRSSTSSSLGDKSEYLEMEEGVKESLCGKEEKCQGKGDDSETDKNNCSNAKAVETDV

Chain of Potassium voltage-gated channel subfamily A member 1 (Rattus norvegicus) (P10499 whole entry): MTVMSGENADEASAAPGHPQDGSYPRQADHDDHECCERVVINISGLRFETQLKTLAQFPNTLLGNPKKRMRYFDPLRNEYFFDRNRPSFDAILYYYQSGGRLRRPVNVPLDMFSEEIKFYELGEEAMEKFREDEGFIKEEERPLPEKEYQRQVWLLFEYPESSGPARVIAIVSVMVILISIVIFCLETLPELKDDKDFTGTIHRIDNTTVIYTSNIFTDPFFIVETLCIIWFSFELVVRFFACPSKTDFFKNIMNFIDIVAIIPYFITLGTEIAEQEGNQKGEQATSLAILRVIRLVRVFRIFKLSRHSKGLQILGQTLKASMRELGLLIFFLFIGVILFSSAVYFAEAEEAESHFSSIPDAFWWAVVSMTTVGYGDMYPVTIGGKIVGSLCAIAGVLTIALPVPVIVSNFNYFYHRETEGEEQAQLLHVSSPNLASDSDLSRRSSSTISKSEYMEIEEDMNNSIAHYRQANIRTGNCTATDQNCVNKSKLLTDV
Chain of Sodium channel protein type 2 subunit alpha (Rattus norvegicus) (P04775 whole entry, looked up): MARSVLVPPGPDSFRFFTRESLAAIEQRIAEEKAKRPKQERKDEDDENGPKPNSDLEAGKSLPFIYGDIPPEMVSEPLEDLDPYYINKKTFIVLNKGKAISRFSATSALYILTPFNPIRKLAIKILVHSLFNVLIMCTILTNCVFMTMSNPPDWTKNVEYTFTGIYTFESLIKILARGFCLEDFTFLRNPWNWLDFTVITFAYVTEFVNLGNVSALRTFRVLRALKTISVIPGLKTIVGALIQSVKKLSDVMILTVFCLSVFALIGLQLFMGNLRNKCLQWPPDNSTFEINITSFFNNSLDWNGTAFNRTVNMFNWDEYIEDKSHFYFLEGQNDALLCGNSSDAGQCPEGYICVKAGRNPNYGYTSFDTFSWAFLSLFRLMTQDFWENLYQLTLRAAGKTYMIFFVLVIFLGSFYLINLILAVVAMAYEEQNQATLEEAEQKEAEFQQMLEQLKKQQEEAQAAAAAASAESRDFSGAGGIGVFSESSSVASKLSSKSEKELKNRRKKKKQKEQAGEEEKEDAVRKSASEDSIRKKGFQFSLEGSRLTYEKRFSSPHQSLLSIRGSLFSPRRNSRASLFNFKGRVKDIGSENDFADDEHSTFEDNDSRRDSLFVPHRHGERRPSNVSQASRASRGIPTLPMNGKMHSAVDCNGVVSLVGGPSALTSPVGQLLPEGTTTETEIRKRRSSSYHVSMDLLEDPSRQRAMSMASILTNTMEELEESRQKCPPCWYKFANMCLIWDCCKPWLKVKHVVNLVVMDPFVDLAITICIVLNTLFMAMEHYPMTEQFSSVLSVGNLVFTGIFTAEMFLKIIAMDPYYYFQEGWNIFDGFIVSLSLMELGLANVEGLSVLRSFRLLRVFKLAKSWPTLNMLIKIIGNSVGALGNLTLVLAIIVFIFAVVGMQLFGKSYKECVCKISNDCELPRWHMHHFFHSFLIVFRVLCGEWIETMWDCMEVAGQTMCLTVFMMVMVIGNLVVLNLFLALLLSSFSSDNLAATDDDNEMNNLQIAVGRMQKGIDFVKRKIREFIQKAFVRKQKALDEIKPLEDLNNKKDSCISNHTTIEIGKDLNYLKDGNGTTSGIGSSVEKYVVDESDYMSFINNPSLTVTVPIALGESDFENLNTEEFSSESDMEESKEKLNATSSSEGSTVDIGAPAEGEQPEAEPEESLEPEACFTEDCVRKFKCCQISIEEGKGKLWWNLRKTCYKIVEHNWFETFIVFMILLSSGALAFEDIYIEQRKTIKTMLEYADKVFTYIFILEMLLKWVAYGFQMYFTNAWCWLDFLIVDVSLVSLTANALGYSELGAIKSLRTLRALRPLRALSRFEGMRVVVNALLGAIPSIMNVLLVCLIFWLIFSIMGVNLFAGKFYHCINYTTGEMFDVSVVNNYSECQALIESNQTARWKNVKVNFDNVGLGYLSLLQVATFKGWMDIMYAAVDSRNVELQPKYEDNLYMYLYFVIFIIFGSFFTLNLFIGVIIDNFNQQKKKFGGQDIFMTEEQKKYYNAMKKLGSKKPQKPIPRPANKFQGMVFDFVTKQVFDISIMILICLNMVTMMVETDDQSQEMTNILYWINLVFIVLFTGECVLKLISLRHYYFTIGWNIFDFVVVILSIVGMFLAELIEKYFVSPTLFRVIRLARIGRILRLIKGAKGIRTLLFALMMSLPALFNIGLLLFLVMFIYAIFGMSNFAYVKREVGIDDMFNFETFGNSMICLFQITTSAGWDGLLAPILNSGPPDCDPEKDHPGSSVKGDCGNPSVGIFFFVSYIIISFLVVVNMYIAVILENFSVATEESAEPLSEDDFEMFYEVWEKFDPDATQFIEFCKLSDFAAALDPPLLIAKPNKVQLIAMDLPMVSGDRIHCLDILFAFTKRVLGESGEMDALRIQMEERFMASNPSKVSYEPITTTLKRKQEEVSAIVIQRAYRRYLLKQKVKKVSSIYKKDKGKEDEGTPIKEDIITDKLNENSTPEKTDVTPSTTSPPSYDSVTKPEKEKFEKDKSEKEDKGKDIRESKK

SMILES	Activity [1]	Activity [2]	Activity [3]
C=CC(C)(C)[C@@]12CCN(C)C1=Nc1cc(Br)ccc12	inactive	inactive	inactive
C=CC(C)(C)c1[nH]c2cc(Br)ccc2c1CCNC	inactive	inactive	inactive
C=CC(C)(C)[C@@]12CCN(C)[C@@H]1Nc1cc(Br)ccc12	inactive	inactive	inactive
C=CC(C)(C)[C@@]12CCN(C)[C@@H]1N(CC=C(C)C)c1cc(Br)ccc12	inactive	inactive	inactive
